The source of these data is ChEMBL document CHEMBL1177893, “Evaluation of labdane derivatives as potential anti-inflammatory agents” (Eur J Med Chem, 2010).

Molecules are shown by their SMILES. Calls of active or inactive are those of the source. The rule behind the calls is not given here.

Data set [1] concerns RAW264.7. Briefly: Antiinflammatory activity in mouse RAW264.7 cells assessed as inhibition of LPS-induced PGE2 production treated 30 mins before LPS challenge measured after 24 hrs by ELISA. Type of data set: functional, cell-based. The method, boiled down:
(§1)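 RAW 264.7 macrophages pretreated 30 min with compound, then stimulated with LPS 250 ng/ml for 24 h. PGE2 in culture medium quantified in duplicate by EIA kit. IC50 is the concentration giving 50% inhibition of PGE2 release. Three independent experiments in triplicate.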
(In an ELISA, binding on a coated surface is turned into a signal by an enzyme label.)

Data set [2] concerns RAW264.7. Briefly: Antiinflammatory activity in mouse RAW264.7 cells assessed as inhibition of LPS-induced nitrite production treated 30 mins before LPS challenge measured after 24 hrs by Griess method. Type of data set: functional, cell-based. The method, boiled down: (§2)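 RAW 264.7 cells pre-incubated 30 min with compound (1, 2, 5, 10, 25 µM; range tested up to 50 µM), then LPS 250 ng/ml for 24 h. Medium nitrite measured by Griess reaction (sulfanilamide/naphthylethylenediamine in phosphoric acid, 10 min room temperature), read spectrophotometrically. IC50 is the concentration giving 50% inhibition of NO release. Three independent experiments in triplicate.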
(In general: The Griess reaction detects nitrite, a stable product of nitric oxide.)

Data set [3] is described as follows: Cytotoxicity against LPS-stimulated mouse RAW264.7 cells assessed as cell viability at 1 uM after 24 hrs by MTT assay. Type of data set: cell-based. The note with it: LPS-stimulated RAW264.7 cells, read-out: Activity. The method, boiled down: (§3)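 RAW 264.7 cells plated at 10⁵ cells/well, pre-incubated 30 min with compound (1-25 µM), then LPS 250 ng/ml for 24 h. MTT added for 4 h at 37 °C; formazan dissolved in DMSO, absorbance read at 540 nm. Viability expressed relative to untreated controls. Triplicate wells, at least three independent experiments.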
A general note: Tetrazolium assays rely on reduction of a dye to a coloured formazan, in cell work by metabolically active cells.

The test system of data set [4] is RAW264.7. Briefly: Antiinflammatory activity in mouse RAW264.7 cells assessed as inhibition of LPS-induced nitrite production at 25 uM treated 30 mins before LPS challenge measured after 24 hrs by Griess method. It is filed as functional, cell-based. The method, boiled down: as §2
In data set [5] the test system is RAW264.7. Briefly: Cytotoxicity against LPS-stimulated mouse RAW264.7 cells assessed as cell viability at 10 uM after 24 hrs by MTT assay. Type of data set: cell-based. To be noted: raw264.7, 24 h. The method, boiled down: as §3
The subject of data set [6] is RAW264.7. Briefly: Antiinflammatory activity in mouse RAW264.7 cells assessed as inhibition of LPS-induced PGE2 production at 25 uM treated 30 mins before LPS challenge measured after 24 hrs by ELISA. Type of data set: functional, cell-based. The method, boiled down: as §1
Data set [7] relates to Mus musculus. Briefly: Antiinflammatory activity in Swiss mouse assessed as reduction of 12-O-tetradecanoylphorbol acetate-induced ear swelling at 0.25 to 1 mg/ear administered topically measured after 4 hrs. It is filed as functional, organism-based. Summed up:
(§4)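 TPA ([…]) applied to inner and outer surfaces of right ear of Swiss mice (20-25 g); test agent applied topically in acetone 30 min before TPA. Mice killed after 4 h; equal ear punches weighed, edema as right-over-left weight increase. MPO measured in saline homogenate supernatants (10,000g, 15 min, 4 °C) with tetramethylbenzidine substrate, pH 5.4 phosphate. Three independent experiments in triplicate.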

Data set [8] relates to Mus musculus. Briefly: Antiinflammatory activity in Swiss mouse ear homogenates assessed as reduction of 12-O-tetradecanoylphorbol acetate-induced myeloperoxidase activity at 0.25 to 1 mg/ear administered topically measured after 4 hrs. Type of data set: functional, organism-based. Summed up: as §4
The test system of data set [9] is RAW264.7. Briefly: Antiinflammatory activity in mouse RAW264.7 cells assessed as inhibition of LPS-induced nitrite production at 50 uM treated 30 mins before LPS challenge measured after 24 hrs by Griess method. It is filed as functional, cell-based. The method, boiled down: as §2
In data set [10] the test system is RAW264.7. Briefly: Cytotoxicity against LPS-stimulated mouse RAW264.7 cells assessed as cell viability at 25 uM after 24 hrs by MTT assay. It is filed as cell-based. To be noted: raw264.7, 24 h. Summed up:
as §3

One may read the IC50 as the concentration that inhibits the measured activity by half. `C[C@@H](CC[C@@H]1[C@@]2(C)CCCC(C)(C)[C@@H]2CC[C@@]1(C)O)CC(=O)O` [LABDANIC ACID]: the IC50 in the data set on RAW264.7 [1] and in the data set on RAW264.7 [2] was greater than 50 µM in each case. Moreover, the viability at 24 h, 1 µM in [3] came out at 80%.
`COC(=O)C[C@@H](C)CC[C@@H]1[C@@]2(C)CCCC(C)(C)[C@@H]2CC[C@@]1(C)O` [LABDANIC ACID METHYL ESTER]: the IC50 stood at 10 µM in the data set on RAW264.7 [1] and 5 µM with RAW264.7 [2]. In addition, the inhibition entry in the data set with RAW264.7 [1] and with RAW264.7 [2] was “Dose-dependent effect” in each case. Further, the inhibition result in the data set on RAW264.7 [4] and in the data set on RAW264.7 [6] was “Active” each time. The viability at 24 h, 1 µM in [3] amounted to 95%. In addition, in the data set with RAW264.7 [5], the Activity entry is given as “Non-toxic”. Moreover, the result in the data set on Mus musculus [7] and in the data set on Mus musculus [8] was Active.
`CC(=O)OCC[C@@H](C)CC[C@@H]1[C@@]2(C)CCCC(C)(C)[C@@H]2CC[C@@]1(C)O`: in the data set with RAW264.7 [1], the IC50 was found to be 25 µM and the inhibition result was “Dose-dependent effect”. Moreover, in the data set on RAW264.7 [2], the IC50 was found to be 15 µM and the inhibition entry is “Dose-dependent effect”. Also, the viability at 24 h, 1 µM in data set [3] was found to be 90%. For the same molecule, in the data set on RAW264.7 [5], the Activity result is on record as “Non-toxic”.
`C[C@H](CCO)CC[C@@H]1[C@@]2(C)CCCC(C)(C)[C@@H]2CC[C@@]1(C)O` [LABDANEDIOL]: in the data set on RAW264.7 [1], the IC50 amounted to 25 µM and the inhibition entry was “Dose-dependent effect”. Also, in the data set with RAW264.7 [2], the IC50 came out at 15 µM and the inhibition entry was “Dose-dependent effect”. Further, in data set [3], the viability at 24 h, 1 µM worked out at 40%. Also, in the data set on RAW264.7 [5], the Activity entry is “Toxic”.
With `C[C@H](CCOC(=O)c1ccc(Br)cc1)CC[C@@H]1[C@@]2(C)CCCC(C)(C)[C@@H]2CC[C@@]1(C)O`, the half-maximal inhibitory concentration (IC50) with RAW264.7 [1] and with RAW264.7 [2] was greater than 50 µM each time. For the same molecule, the viability at 24 h, 1 µM in [3] came out at 80%.
In the case of `CC(=N)NCc1cccc(CN)c1`, in the data set with RAW264.7 [9], the inhibition result was “Active”.
With `CCCCCCCCCCCC(=O)OCC[C@@H](C)CC[C@@H]1[C@@]2(C)CCCC(C)(C)[C@@H]2CC[C@@]1(C)O`, the IC50 in the data set with RAW264.7 [1] and with RAW264.7 [2] was greater than 50 µM throughout. In data set [3], the viability at 24 h, 1 µM was 80%.
With `CC1=C(CC[C@H](C)CCO)[C@@]2(C)CCCC(C)(C)[C@@H]2CC1`, in the data set on RAW264.7 [1], the half-inhibitory concentration (IC50) came to 20 µM and the inhibition result was “Dose-dependent effect”. For the same molecule, in the data set with RAW264.7 [2], the IC50 is 15 µM and the inhibition result was “Dose-dependent effect”. Also, the viability at 24 h, 1 µM in data set [3] was found to be 75%. The Activity result with RAW264.7 [10] was “Toxic”.
As to `C[C@H](CC=O)CC[C@@H]1[C@@]2(C)CCCC(C)(C)[C@@H]2CC[C@@]1(C)O`, the IC50 in the data set on RAW264.7 [1] and with RAW264.7 [2] was greater than 50 µM in each case. The viability at 24 h, 1 µM in data set [3] came to 80%.
`C[C@H](CCO)CC[C@@]1(C)C2=C(CC[C@@H]1C)C(C)(C)CCC2`: the IC50 was 25 µM in the data set on RAW264.7 [1] and 10 µM in the data set on RAW264.7 [2]. Further, the inhibition result in the data set with RAW264.7 [1] and in the data set with RAW264.7 [2] was “Dose-dependent effect” throughout. The viability at 24 h, 1 µM in [3] amounted to 75%. In addition, in the data set on RAW264.7 [10], the Activity entry was “Toxic”.
